Converted amounts (≈) assume the structure as drawn.
Key:
Haemophilus influenzae [1] = experiment: In vitro antimicrobial activity against aerobic bacteria Haemophilus influenzae 76; type: functional
Streptococcus [2] = experiment: In vitro antimicrobial activity against aerobic bacteria Streptococcus B 5; type: functional
Streptococcus [3] = experiment: In vitro antimicrobial activity against aerobic bacteria Streptococcus C 24; type: functional
Enterococcus faecium = experiment: In vitro antimicrobial activity against Streptococcus faecium X66; type: functional, streptococcus fae-cium
Mus musculus [4] = experiment: Peripheral plasma levels in mice after oral administration of 50 mg/kg dose for 1 hr; type: functional, organism-based; set-up: dose 50 mg/kg
Summary of the method: (§1)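 Mice were given the compound orally and sampled for peripheral plasma at each time point. Plasma was assayed microbiologically against Micrococcus luteus seeded in Antibiotic Medium 1. Inhibition zone sizes were read, and concentrations were calculated from each compound's own standard curve. Each value is the mean of five mice per time point.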

Streptococcus [5] = experiment: In vitro antimicrobial activity against aerobic bacteria Streptococcus D 2041; type: functional
Streptococcus sanguinis = experiment: In vitro antimicrobial activity against aerobic bacteria Streptococcus sanguis MX132; type: functional
Streptococcus pyogenes [6] = experiment: In vivo effective dose against experimental infections in rodent caused by Streptococcus pyogenes C203 when administered orally; type: functional; details: po
Streptococcus [7] = experiment: In vitro antimicrobial activity against aerobic bacteria Streptococcus B 8; type: functional
Mus musculus [8] = experiment: Peripheral plasma levels in mice after oral administration of 100 mg/kg dose for 2 hr; type: functional, organism-based; set-up: dose 100 mg/kg; summary of the method: as §1
Streptococcus [9] = experiment: In vitro antimicrobial activity against aerobic bacteria Streptococcus D 9960; type: functional
Staphylococcus aureus [10] = experiment: In vitro antimicrobial activity against Staphylococcus aureus X1; type: functional
[11] = test system: Staphylococcus epidermidis; experiment: In vitro antimicrobial activity against aerobic bacteria Streptococcus epi 270; type: functional
[12] = test system: Staphylococcus epidermidis; experiment: In vitro antimicrobial activity against aerobic bacteria Streptococcus epi 222; type: functional
Staphylococcus aureus [13] = experiment: In vitro antimicrobial activity against aerobic bacteria Staphylococcus aureus X400; type: functional
Staphylococcus aureus [14] = experiment: In vitro antimicrobial activity against aerobic bacteria Staphylococcus aureus V41; type: functional
Staphylococcus aureus [15] = experiment: In vitro antimicrobial activity against aerobic bacteria Staphylococcus aureus 513E; type: functional
Streptococcus pyogenes [16] = experiment: In vivo effective dose against experimental infections in rodent caused by Streptococcus pyogenes C203 when administered sc; type: functional
Streptococcus pneumoniae [17] = experiment: In vitro antimicrobial activity against aerobic bacteria Streptococcus pneumoniae B1-438; type: functional, streptococcus pneum
Streptococcus viridans = experiment: In vitro antimicrobial activity against aerobic bacteria Streptococcus viridans 9943; type: functional
[18] = test system: Staphylococcus epidermidis; experiment: In vitro antimicrobial activity against Staphylococcus epidermidis EPI1; type: functional
Mus musculus [19] = experiment: Peripheral plasma levels in mice after oral administration of 100 mg/kg dose for 0.5 hr; type: functional, organism-based; set-up: dose 100 mg/kg; summary of the method: as §1
Haemophilus influenzae [20] = experiment: In vitro antimicrobial activity against Haemophilus influenzae.; type: functional
Staphylococcus aureus [21] = experiment: In vitro antimicrobial activity against aerobic bacteria Staphylococcus aureus V135; type: functional
Streptococcus pneumoniae [22] = experiment: In vitro antimicrobial activity against Streptococcus pneumoniae; type: functional
Mus musculus [23] = experiment: Peripheral plasma levels in mice after oral administration of 100 mg/kg dose for 1 hr; type: functional, organism-based; set-up: dose 100 mg/kg; summary of the method: as §1
Haemophilus influenzae [24] = experiment: In vitro antimicrobial activity against aerobic bacteria Haemophilus influenzae MX366,; type: functional
Streptococcus pyogenes [25] = experiment: In vitro antimicrobial activity against Streptococcus pyogenes C203; type: functional
Mus musculus [26] = experiment: Peripheral plasma levels in mice after oral administration of 100 mg/kg dose for 4 hr; type: functional, organism-based; set-up: dose 100 mg/kg; summary of the method: as §1
Streptococcus [27] = experiment: In vitro antimicrobial activity against aerobic bacteria Streptococcus B 14; type: functional
Streptococcus [28] = experiment: In vitro antimicrobial activity against aerobic bacteria Streptococcus D 8043; type: functional
Staphylococcus aureus [29] = experiment: In vitro antimicrobial activity against aerobic bacteria Staphylococcus aureus V140,; type: functional
Mus musculus [30] = experiment: Peripheral plasma levels in mice after oral administration of 100 mg/kg dose for 0.25 hr; type: functional, organism-based; set-up: dose 100 mg/kg; summary of the method: as §1
Streptococcus [31] = experiment: In vitro antimicrobial activity against aerobic bacteria Streptococcus G Kruder; type: functional; details: Streptococcus; read-out: MIC
Chlamydia trachomatis = experiment: In vitro antimicrobial activity against chlamydia trachomatis.; type: functional
Cutibacterium acnes = experiment: In vitro antimicrobial activity against anaerobic bacteria propionibacterium acnes 79; type: functional
[32] = test system: Prevotella melaninogenica; experiment: In vitro antimicrobial activity against anaerobic bacteria bacteroides melaninogenicus 2736; type: functional
[33] = test system: Bacteroides thetaiotaomicron; experiment: In vitro antimicrobial activity against anaerobic bacteria bacteroides thetaiotaomicron 1438; type: functional
Eikenella corrodens = experiment: In vitro antimicrobial activity against anaerobic bacteria bacteroides corrodens 1874; type: functional
Mus musculus [34] = experiment: Peripheral plasma levels in mice after oral administration of 50 mg/kg dose for 2 hr; type: functional, organism-based; set-up: dose 50 mg/kg; summary of the method: as §1
Mus musculus [35] = experiment: Peripheral plasma levels in mice after oral administration of 50 mg/kg dose for 0.5 hr; type: functional, organism-based; set-up: dose 50 mg/kg; summary of the method: as §1
Fusobacterium = experiment: In vitro antimicrobial activity against anaerobic bacteria fusobacterium symbiosum 1470; type: functional
Bacteroides fragilis [36] = experiment: In vitro antimicrobial activity against anaerobic bacteria bacteroides fragilis 111; type: functional
[37] = test system: Fusobacterium necrophorum; experiment: In vitro antimicrobial activity against anaerobic bacteria usobacterium necrophorum 6054A; type: functional
Clostridium perfringens = experiment: In vitro antimicrobial activity against anaerobic bacteria clostridium perfringens 81,; type: functional
Mus musculus [38] = experiment: Peripheral plasma levels in mice after oral administration of 50 mg/kg dose for 0.25 hr; type: functional, organism-based; set-up: dose 50 mg/kg; summary of the method: as §1
Collinsella aerofaciens = experiment: In vitro antimicrobial activity against anaerobic bacteria eubacterium aerofaciens 1235; type: functional
[39] = test system: Peptostreptococcus anaerobius; experiment: In vitro antimicrobial activity against anaerobic bacteria eubacterium peptostreptococcus anaerobius 1428,; type: functional
Anaerococcus prevotii = experiment: In vitro antimicrobial activity against anaerobic bacteria peptococcus prevoti 1281; type: functional
Phocaeicola vulgatus = experiment: In vitro antimicrobial activity against anaerobic bacteria bacteroides vulgatus 1211; type: functional
[40] = In vitro antimicrobial activity against anaerobic bacteria peptostreptococcus intermedius 1264; type: functional
Bacteroides fragilis [41] = experiment: In vitro antimicrobial activity against anaerobic bacteria bacteroides fragilis 1936B,; type: functional
Clostridium septicum = experiment: In vitro antimicrobial activity against anaerobic bacteria clostridium septicum 1128; type: functional
[42] = test system: Prevotella melaninogenica; experiment: In vitro antimicrobial activity against anaerobic bacteria bacteroides melaninogenicus 1856,; type: functional
[43] = test system: Peptoniphilus asaccharolyticus; experiment: In vitro antimicrobial activity against anaerobic bacteria peptococcus asaccharolyticus 1302; type: functional
Bacteroides fragilis [44] = experiment: In vitro antimicrobial activity against anaerobic bacteria bacteroides fragilis 1877; type: functional
Clostridioides difficile = experiment: In vitro antimicrobial activity against anaerobic bacteria Clostridium difficile 2994; type: functional

CC[C@H]1OC(=O)C[C@@H](O)[C@H](C)[C@@H](O[C@@H]2O[C@H](C)[C@@H](O)[C@H](N(C)C)[C@H]2O)[C@@H](CCN2C(=O)c3ccccc3C2=O)C[C@@H](C)C(=O)/C=C/C(C)=C/[C@@H]1CO[C@@H]1O[C@H](C)[C@@H](O)[C@@H](OC)[C@H]1OC showed an MIC (Haemophilus influenzae [1]) of 32 µg/mL (≈ 35.4 µM), an MIC (Streptococcus [2]) of 8 µg/mL (≈ 8.86 µM) and an MIC (Streptococcus [3]) of 0.5 µg/mL (≈ 0.554 µM). For the same compound, the MIC (Enterococcus faecium) was 8 µg/mL (≈ 8.86 µM), the Concentration (Mus musculus [4]) was 0.8 µg/mL and the MIC (Streptococcus [5]) was 8 µg/mL (≈ 8.86 µM). The MIC (Streptococcus sanguinis) was 2 µg/mL (≈ 2.21 µM), the ED50 (Streptococcus pyogenes [6]) was 15 mg/kg and the MIC (Streptococcus [7]) was 8 µg/mL (≈ 8.86 µM). The Concentration (Mus musculus [8]) was 0.9 µg/mL, the MIC (Streptococcus [9]) was 4 µg/mL (≈ 4.43 µM) and the MIC (Staphylococcus aureus [10]) was 0.12 µg/mL (≈ 0.133 µM). For the same compound, the MIC [11] was > 128 µg/mL, the MIC [12] was 0.1 µg/mL (≈ 0.111 µM) and the MIC (Staphylococcus aureus [13]) was 0.5 µg/mL (≈ 0.554 µM). For the same compound, the MIC (Staphylococcus aureus [14]) was 0.25 µg/mL (≈ 0.277 µM), the MIC (Staphylococcus aureus [15]) was 0.25 µg/mL (≈ 0.277 µM) and the ED50 (Streptococcus pyogenes [16]) was 2.7 mg/kg. The MIC (Streptococcus pneumoniae [17]) was > 128 µg/mL, the MIC (Streptococcus viridans) was > 128 µg/mL and the MIC [18] was 0.12 µg/mL (≈ 0.133 µM). For the same compound, the Concentration (Mus musculus [19]) was < 0.1 µg/mL, the MIC (Haemophilus influenzae [20]) was 32 µg/mL (≈ 35.4 µM) and the MIC (Staphylococcus aureus [21]) was 0.5 µg/mL (≈ 0.554 µM). For the same compound, the MIC (Streptococcus pneumoniae [22]) was 2 µg/mL (≈ 2.21 µM), the Concentration (Mus musculus [23]) was 2.1 µg/mL and the MIC (Haemophilus influenzae [24]) was 32 µg/mL (≈ 35.4 µM). It also gave an MIC (Streptococcus pyogenes [25]) of 0.25 µg/mL (≈ 0.277 µM), a Concentration (Mus musculus [26]) of 0.3 µg/mL and an MIC (Streptococcus [27]) of 8 µg/mL (≈ 8.86 µM). The MIC (Streptococcus [28]) was 4 µg/mL (≈ 4.43 µM), the MIC (Staphylococcus aureus [29]) was 0.5 µg/mL (≈ 0.554 µM) and the Concentration (Mus musculus [30]) was < 0.1 µg/mL. The MIC (Streptococcus [31]) was 32 µg/mL (≈ 35.4 µM).

In the case of CC[C@H]1OC(=O)C[C@@H](O)[C@H](C)[C@@H](O[C@@H]2O[C@H](C)[C@@H](O[C@H]3C[C@@](C)(O)[C@@H](O)[C@H](C)O3)[C@H](N(C)C)[C@H]2O)[C@@H](CCCl)C[C@@H](C)C(=O)/C=C/C(C)=C/[C@@H]1CO[C@@H]1O[C@H](C)[C@@H](O)[C@@H](OC)[C@H]1OC, the MIC (Chlamydia trachomatis) is reported as 1 µg/mL (≈ 1.07 µM), the MIC (Cutibacterium acnes) is reported as > 128 µg/mL and the MIC (Enterococcus faecium) is reported as > 128 µg/mL. It also gave a Concentration (Mus musculus [4]) of 0.9 µg/mL, an MIC [32] of 2 µg/mL (≈ 2.14 µM) and an MIC [33] of 2 µg/mL (≈ 2.14 µM). It also gave an MIC (Eikenella corrodens) of 4 µg/mL (≈ 4.27 µM), a Concentration (Mus musculus [34]) of 0.5 µg/mL and a Concentration (Mus musculus [8]) of 1.3 µg/mL. The Concentration (Mus musculus [35]) was 1.9 µg/mL, the MIC (Staphylococcus aureus [10]) was 1 µg/mL (≈ 1.07 µM) and the MIC (Fusobacterium) was 4 µg/mL (≈ 4.27 µM). For the same compound, the MIC (Bacteroides fragilis [36]) was 8 µg/mL (≈ 8.54 µM), the MIC [37] was > 128 µg/mL and the MIC (Clostridium perfringens) was < 0.5 µg/mL. For the same compound, the Concentration (Mus musculus [38]) was 1.9 µg/mL, the ED50 (Streptococcus pyogenes [16]) was > 6.3 mg/kg and the MIC (Collinsella aerofaciens) was 64 µg/mL (≈ 68.3 µM). It also gave an MIC [18] of 1 µg/mL (≈ 1.07 µM), an MIC [39] of 4 µg/mL (≈ 4.27 µM) and a Concentration (Mus musculus [19]) of 8.8 µg/mL. The MIC (Haemophilus influenzae [20]) was > 128 µg/mL, the MIC (Anaerococcus prevotii) was 8 µg/mL (≈ 8.54 µM) and the MIC (Phocaeicola vulgatus) was 1 µg/mL (≈ 1.07 µM). The MIC (Streptococcus pneumoniae [22]) was 32 µg/mL (≈ 34.2 µM), the Concentration (Mus musculus [23]) was 3 µg/mL and the MIC [40] was 64 µg/mL (≈ 68.3 µM). The MIC (Bacteroides fragilis [41]) was 4 µg/mL (≈ 4.27 µM), the MIC (Streptococcus pyogenes [25]) was 2 µg/mL (≈ 2.14 µM) and the MIC (Clostridium septicum) was < 0.5 µg/mL. The MIC [42] was 2 µg/mL (≈ 2.14 µM), the MIC [43] was 32 µg/mL (≈ 34.2 µM) and the MIC (Bacteroides fragilis [44]) was 4 µg/mL (≈ 4.27 µM). The Concentration (Mus musculus [26]) was 0.4 µg/mL, the MIC (Clostridioides difficile) was < 0.5 µg/mL and the Concentration (Mus musculus [30]) was 10 µg/mL.
